Experimental data from ChEMBL document CHEMBL1134493, “2-(2-Oxo-1,4-dihydro-2H-quinazolin-3-yl)- and 2-(2,2-dioxo-1,4-dihydro-2H-2lambda6-benzo[1,2,6]thiadiazin-3-yl)-N-hydroxy-acetamides as potent and selective peptide deformylase inhibitors” (J Med Chem, 2001).
In brackets after ≈: the same amount, converted by molar mass.

Experiments:
Haemophilus influenzae = assay: In vitro antibacterial activity against Haemophilus influenzae 11; type: functional
Method in brief: (§1)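 Broth microdilution MIC per NCCLS guidelines; strains from in-house collection (ATCC and hospital isolates) stored at -80 °C; E. coli tested as permeable outer-membrane mutant DC2. MIC taken as lowest concentration preventing visible growth after 18 to 24 h at 37 °C.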

Peptide deformylase = biological target: T1, Peptide deformylase (Escherichia coli, UniProt Q9JN24); assay: Inhibition of the isolated native Escherichia coli peptide deformylase (PDF)
T1 sequence (Q9JN24 whole entry): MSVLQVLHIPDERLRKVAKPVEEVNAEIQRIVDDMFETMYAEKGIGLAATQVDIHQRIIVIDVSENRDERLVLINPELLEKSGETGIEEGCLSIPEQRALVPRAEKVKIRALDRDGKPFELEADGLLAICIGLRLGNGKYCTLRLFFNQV

Escherichia coli = assay: In vitro antibacterial activity against Escherichia coli; type: functional; method in brief: as §1
Moraxella catarrhalis = assay: In vitro antibacterial activity against Moraxella catarrhalis RA21; type: functional; method in brief: as §1
[1] = biological target: Angiotensin-converting enzyme (Homo sapiens, UniProt P12821); assay: Inhibition against angiotensin I converting enzyme
Sequence of Angiotensin-converting enzyme (P12821 whole entry): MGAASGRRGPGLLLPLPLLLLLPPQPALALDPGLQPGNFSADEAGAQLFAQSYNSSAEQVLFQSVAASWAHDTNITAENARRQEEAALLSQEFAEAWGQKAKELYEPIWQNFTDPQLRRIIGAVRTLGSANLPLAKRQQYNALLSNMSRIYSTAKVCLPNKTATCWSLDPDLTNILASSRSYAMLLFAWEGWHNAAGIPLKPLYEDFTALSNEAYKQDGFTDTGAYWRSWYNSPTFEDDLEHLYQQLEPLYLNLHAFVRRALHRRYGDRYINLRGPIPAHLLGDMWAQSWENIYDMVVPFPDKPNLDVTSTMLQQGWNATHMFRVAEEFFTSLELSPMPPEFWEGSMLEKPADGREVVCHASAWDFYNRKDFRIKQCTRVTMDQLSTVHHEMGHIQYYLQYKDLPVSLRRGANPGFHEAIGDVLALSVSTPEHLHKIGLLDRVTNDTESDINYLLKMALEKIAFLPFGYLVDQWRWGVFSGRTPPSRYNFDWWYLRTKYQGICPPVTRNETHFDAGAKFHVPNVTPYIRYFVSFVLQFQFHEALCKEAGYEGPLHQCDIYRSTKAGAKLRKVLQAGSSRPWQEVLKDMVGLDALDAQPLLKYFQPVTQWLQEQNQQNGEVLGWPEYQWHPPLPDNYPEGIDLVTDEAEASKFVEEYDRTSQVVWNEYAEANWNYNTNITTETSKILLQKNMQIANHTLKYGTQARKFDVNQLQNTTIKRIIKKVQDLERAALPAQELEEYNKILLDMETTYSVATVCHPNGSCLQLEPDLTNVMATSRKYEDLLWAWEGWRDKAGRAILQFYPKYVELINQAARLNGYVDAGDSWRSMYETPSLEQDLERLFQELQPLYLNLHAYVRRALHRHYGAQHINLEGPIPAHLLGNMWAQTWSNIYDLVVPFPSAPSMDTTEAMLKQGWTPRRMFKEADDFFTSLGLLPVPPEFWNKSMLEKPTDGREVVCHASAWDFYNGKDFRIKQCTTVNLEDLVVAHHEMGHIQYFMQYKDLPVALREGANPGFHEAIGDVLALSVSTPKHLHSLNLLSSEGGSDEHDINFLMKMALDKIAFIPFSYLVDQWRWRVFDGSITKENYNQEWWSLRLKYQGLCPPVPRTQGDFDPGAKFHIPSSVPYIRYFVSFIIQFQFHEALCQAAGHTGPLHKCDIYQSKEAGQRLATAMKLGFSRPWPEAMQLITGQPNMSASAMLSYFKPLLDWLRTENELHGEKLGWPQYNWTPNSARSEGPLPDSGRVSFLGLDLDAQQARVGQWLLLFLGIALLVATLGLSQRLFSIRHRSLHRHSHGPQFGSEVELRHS

[2] = biological target: T2, Endothelin-converting enzyme 1 (Homo sapiens, UniProt P42892); assay: Inhibition against endothelin-converting enzyme.
T2 sequence (P42892 whole entry): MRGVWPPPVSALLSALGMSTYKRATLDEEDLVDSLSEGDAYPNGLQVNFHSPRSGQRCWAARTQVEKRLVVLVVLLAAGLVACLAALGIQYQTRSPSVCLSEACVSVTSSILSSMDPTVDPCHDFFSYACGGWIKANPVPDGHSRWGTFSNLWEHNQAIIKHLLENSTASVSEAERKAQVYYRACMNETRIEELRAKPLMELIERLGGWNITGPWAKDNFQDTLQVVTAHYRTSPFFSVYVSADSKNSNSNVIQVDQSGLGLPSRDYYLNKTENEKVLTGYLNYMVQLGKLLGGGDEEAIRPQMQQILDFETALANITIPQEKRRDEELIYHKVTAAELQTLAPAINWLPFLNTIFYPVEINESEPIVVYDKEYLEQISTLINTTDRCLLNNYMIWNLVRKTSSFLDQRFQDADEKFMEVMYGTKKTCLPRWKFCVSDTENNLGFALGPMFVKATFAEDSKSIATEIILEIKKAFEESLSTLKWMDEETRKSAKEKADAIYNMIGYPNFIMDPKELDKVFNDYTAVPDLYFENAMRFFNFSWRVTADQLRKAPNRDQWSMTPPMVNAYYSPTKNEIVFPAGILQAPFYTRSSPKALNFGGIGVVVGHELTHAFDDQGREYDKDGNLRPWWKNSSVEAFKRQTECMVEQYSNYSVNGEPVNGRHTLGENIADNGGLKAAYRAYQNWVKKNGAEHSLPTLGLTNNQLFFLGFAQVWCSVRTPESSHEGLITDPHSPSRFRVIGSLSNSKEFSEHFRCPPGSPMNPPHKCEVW

[3] = biological target: Macrophage metalloelastase (Homo sapiens, UniProt P39900); assay: Inhibition of human macrophage elastase, matrix metalloprotease-12 (MMP-12).
Sequence of Macrophage metalloelastase (P39900 whole entry): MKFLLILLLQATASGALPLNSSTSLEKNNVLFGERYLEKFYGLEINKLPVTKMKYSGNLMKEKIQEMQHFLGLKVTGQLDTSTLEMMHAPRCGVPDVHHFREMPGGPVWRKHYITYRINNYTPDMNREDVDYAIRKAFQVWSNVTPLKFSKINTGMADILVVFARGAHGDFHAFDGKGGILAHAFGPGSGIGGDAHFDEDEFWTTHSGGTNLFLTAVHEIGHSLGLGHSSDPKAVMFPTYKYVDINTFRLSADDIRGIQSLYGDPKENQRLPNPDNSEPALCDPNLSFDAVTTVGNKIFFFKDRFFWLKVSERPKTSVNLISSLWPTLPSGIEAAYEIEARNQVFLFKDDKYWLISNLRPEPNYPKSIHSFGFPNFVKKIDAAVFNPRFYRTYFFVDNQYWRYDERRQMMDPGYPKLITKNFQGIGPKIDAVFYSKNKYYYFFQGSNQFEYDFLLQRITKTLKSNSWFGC

Collagenase 3 = Collagenase 3 (Homo sapiens, UniProt P45452); assay: Inhibition of Collagenase-3, matrix metalloprotease-13 (MMP-13).
Neprilysin = Neprilysin (Homo sapiens, UniProt P08473); assay: Inhibition against neutral endopeptidase
Sequence of Neprilysin (P08473 whole entry): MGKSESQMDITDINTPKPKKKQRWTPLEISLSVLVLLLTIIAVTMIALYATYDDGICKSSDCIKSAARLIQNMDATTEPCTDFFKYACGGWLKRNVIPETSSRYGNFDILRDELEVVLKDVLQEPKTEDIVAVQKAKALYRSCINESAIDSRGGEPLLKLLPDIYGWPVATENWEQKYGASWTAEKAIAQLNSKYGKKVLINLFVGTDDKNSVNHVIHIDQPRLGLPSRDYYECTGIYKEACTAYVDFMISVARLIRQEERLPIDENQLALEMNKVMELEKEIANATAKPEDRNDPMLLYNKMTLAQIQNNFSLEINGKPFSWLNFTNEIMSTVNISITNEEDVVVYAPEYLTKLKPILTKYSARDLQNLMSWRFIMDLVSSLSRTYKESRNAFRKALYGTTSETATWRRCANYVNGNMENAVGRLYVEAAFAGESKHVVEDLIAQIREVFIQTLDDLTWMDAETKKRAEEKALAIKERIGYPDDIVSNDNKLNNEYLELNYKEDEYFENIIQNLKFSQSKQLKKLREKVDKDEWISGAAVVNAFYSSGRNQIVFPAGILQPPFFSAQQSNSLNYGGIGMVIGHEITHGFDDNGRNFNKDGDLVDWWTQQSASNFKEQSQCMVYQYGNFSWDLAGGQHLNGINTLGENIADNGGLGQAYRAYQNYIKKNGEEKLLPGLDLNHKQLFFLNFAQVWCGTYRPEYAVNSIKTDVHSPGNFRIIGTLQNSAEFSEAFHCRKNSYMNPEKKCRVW

SMILES	MIC (Haemophilus influenzae) [µg/mL]	IC50 (Peptide deformylase) [nM]	MIC (Escherichia coli) [µg/mL]	MIC (Moraxella catarrhalis) [µg/mL]	IC50 [1] [nM]	IC50 [2] [nM]	IC50 [3] [nM]	IC50 (Collagenase 3) [nM]	IC50 (Neprilysin) [nM]
O=C(CN1Cc2c(Br)cccc2NC1=O)NO	16 (≈ 53.3 µM)	49	32 (≈ 107 µM)	4 (≈ 13.3 µM)	–	–	–	–	–
O=C(CN1Cc2c(Br)cccc2N(CC2CC2)S1(=O)=O)NO	64 (≈ 164 µM)	–	64 (≈ 164 µM)	1 (≈ 2.56 µM)	–	–	–	–	–
O=C(CN1Cc2c(Cl)cccc2NS1(=O)=O)NO	16 (≈ 54.8 µM)	120	> 64	8 (≈ 27.4 µM)	> 100000	> 10000	> 100000	> 500	> 100000
O=C(CN1Cc2c(Cl)cccc2N(CCCc2ccccc2)S1(=O)=O)NO	32 (≈ 78.1 µM)	–	> 64	8 (≈ 19.5 µM)	–	–	–	–	–
O=C(CN1Cc2c(F)cccc2NS1(=O)=O)NO	> 64	870	> 64	> 64	–	–	–	–	–
O=C(CN1Cc2c(Cl)cccc2N(Cc2ccccc2)S1(=O)=O)NO	32 (≈ 83.8 µM)	–	64 (≈ 168 µM)	8 (≈ 21 µM)	–	–	–	–	–
O=C(CN1Cc2c(Br)cccc2NS1(=O)=O)NO	> 64	98	32 (≈ 95.2 µM)	4 (≈ 11.9 µM)	–	–	–	–	–
NNC(=O)CN1Cc2c(Cl)cccc2NC1=O	–	27000	50 (≈ 196 µM)	–	–	–	–	–	–
O=C(CN1Cc2ccccc2NC1=O)NO	> 64	–	> 64	> 64	–	–	–	–	–
O=C(CN1Cc2c(Cl)cccc2N(CC2CC2)S1(=O)=O)NO	64 (≈ 185 µM)	110	> 64	4 (≈ 11.6 µM)	–	–	–	–	–
O=C(CN1Cc2c(Cl)cccc2NC1=O)NO	8 (≈ 31.3 µM)	310	16 (≈ 62.6 µM)	2 (≈ 7.82 µM)	90000	> 10000	> 100000	460	> 100000
O=C(CN1Cc2ccccc2NS1(=O)=O)NO	> 64	760	> 64	> 64	–	–	–	–	–
O=C(CN1Cc2c(F)cccc2NC1=O)NO	64 (≈ 268 µM)	870	> 64	16 (≈ 66.9 µM)	–	–	–	–	–
CCCCN1c2cccc(Cl)c2CN(CC(=O)NO)S1(=O)=O	64 (≈ 184 µM)	590	> 64	2 (≈ 5.75 µM)	–	–	–	–	–
O=C(CN1Cc2c(cccc2C(F)(F)F)NC1=O)NO	64 (≈ 221 µM)	230	64 (≈ 221 µM)	8 (≈ 27.7 µM)	–	–	–	–	–
O=C(CN1Cc2c(cccc2C(F)(F)F)NS1(=O)=O)NO	32 (≈ 98.4 µM)	130	> 64	8 (≈ 24.6 µM)	–	–	–	–	–
